This is an account of results in ChEMBL document CHEMBL3864165, “Design, synthesis, and AChE inhibitory activity of new benzothiazole-piperazines” (Bioorg Med Chem Lett, 2016).

The target in data set [1] is Acetylcholinesterase (Electrophorus electricus) (UniProt O42275). Briefly: Inhibition of electric eel AChE at 10^-6 M preincubated for 15 mins followed by acetylthiocholine iodide substrate addition measured for 5 mins by Ellman's spectrophotometric method relative to control. A general note: DTNB colorimetry detects thiols as they appear.
Sequence of Acetylcholinesterase (Electrophorus electricus) (O42275 24-633 limits assumed): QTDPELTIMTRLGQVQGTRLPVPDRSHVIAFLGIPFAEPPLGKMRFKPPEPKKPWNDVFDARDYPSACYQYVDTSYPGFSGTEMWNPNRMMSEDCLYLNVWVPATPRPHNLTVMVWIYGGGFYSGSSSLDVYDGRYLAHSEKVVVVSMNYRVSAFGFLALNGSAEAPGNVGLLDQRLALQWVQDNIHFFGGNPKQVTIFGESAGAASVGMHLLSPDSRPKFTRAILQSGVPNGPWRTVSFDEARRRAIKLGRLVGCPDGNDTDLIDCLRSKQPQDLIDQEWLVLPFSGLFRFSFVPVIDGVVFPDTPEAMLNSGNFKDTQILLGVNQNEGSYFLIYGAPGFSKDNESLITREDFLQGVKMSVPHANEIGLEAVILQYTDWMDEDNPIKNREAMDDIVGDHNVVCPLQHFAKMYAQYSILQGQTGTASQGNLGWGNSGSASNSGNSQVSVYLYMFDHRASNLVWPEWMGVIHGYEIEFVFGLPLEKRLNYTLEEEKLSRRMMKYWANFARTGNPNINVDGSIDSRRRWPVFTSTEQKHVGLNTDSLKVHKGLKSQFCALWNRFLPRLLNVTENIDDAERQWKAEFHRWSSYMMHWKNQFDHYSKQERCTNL
Data set [2] has the same target. Put plainly: Inhibition of electric eel AChE at 10^-7 M preincubated for 15 mins followed by acetylthiocholine iodide substrate addition measured for 5 mins by Ellman's spectrophotometric method relative to control.
For data set [3], the target named is T1, Acetylcholinesterase (Electrophorus electricus, UniProt O42275). Briefly: Inhibition of electric eel AChE preincubated for 15 mins followed by acetylthiocholine iodide substrate addition measured for 5 mins by Ellman's spectrophotometric method.
T1 sequence (O42275 whole entry): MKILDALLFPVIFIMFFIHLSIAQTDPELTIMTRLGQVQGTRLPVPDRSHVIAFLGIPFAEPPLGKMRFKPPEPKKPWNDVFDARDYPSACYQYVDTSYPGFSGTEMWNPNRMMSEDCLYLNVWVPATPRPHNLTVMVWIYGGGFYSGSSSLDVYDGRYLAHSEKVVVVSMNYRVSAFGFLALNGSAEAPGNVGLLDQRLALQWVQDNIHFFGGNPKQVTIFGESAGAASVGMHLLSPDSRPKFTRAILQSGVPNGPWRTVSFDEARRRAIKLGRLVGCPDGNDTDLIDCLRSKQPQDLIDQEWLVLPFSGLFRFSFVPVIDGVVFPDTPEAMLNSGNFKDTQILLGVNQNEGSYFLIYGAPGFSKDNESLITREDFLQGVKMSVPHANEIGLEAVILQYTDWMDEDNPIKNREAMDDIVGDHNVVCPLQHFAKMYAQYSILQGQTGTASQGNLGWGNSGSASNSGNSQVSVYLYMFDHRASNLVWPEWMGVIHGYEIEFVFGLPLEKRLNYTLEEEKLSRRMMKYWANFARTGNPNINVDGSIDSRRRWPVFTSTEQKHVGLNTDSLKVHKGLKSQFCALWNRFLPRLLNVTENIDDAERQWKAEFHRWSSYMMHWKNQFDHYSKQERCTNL
Data set [4] has as its target Acetylcholinesterase (Electrophorus electricus) (UniProt O42275). Put plainly: Inhibition of electric eel AChE at 10^-3 M preincubated for 15 mins followed by acetylthiocholine iodide substrate addition measured for 5 mins by Ellman's spectrophotometric method relative to control.
Data set [5] shares this target. Briefly: Inhibition of electric eel AChE at 10^-4 M preincubated for 15 mins followed by acetylthiocholine iodide substrate addition measured for 5 mins by Ellman's spectrophotometric method relative to control.
Data set [6] has as its target T1, Acetylcholinesterase. Put plainly: Mixed-type inhibition of electric eel AChE preincubated for 15 mins followed by acetylthiocholine iodide substrate addition measured for 5 mins by Lineweaver-Burk plot analysis. An outline of the steps: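 Substrate-velocity curves recorded with and without inhibitor, with initial velocities measured at acetylthiocholine (ATC) concentrations from 600 µM down to 18.75 µM. Data analysed as 1/V plots. Ki taken as the x-axis intercept of a secondary plot of 1/V versus inhibitor concentration.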

Data set [7] can be described thus: Cytotoxicity against mouse NIH/3T3 cells after 24 hrs by MTT assay. The following applies: NIH/3T3 cells.
In data set [8] the test system is Salmonella typhimurium. Briefly: Genotoxicity in Salmonella typhimurium TA98 assessed as increase in number of revertants at 0.156 mg/ml in presence of aroclor-1254-induced Sprague-Dawley rat liver S9 fraction by Ames-MPF assay relative to control. In kind it is toxicity, organism-based. The following applies: salmonella enterica subsp. enterica serovar typhimurium. In a few lines: (§1)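 Ames MPF microplate fluctuation format, run with and without S9 metabolic activation. The read-out is the count of positive (revertant) wells. A run is accepted only when positive controls give more than 25 positive wells and negative controls give fewer than eight.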

Data set [9] concerns Salmonella typhimurium. Briefly: Genotoxicity in Salmonella typhimurium TA98 assessed as increase in number of revertants at 0.3125 mg/ml in presence of aroclor-1254-induced Sprague-Dawley rat liver S9 fraction by Ames-MPF assay relative to control. The following applies: salmonella enterica subsp. enterica serovar typhimurium. In kind it is toxicity, organism-based. In a few lines:
as §1

Data set [10] concerns Salmonella typhimurium. Briefly: Genotoxicity in Salmonella typhimurium TA98 assessed as increase in number of revertants at 0.625 mg/ml in presence of aroclor-1254-induced Sprague-Dawley rat liver S9 fraction by Ames-MPF assay relative to control. It counts as toxicity, organism-based. The following applies: salmonella enterica subsp. enterica serovar typhimurium. An outline of the steps: as §1

Data set [11] concerns Salmonella typhimurium. Put plainly: Genotoxicity in Salmonella typhimurium TA98 assessed as increase in number of revertants at 1.25 mg/ml in presence of aroclor-1254-induced Sprague-Dawley rat liver S9 fraction by Ames-MPF assay relative to control. In kind it is toxicity, organism-based. The following applies: salmonella enterica subsp. enterica serovar typhimurium. An outline of the steps: as §1

In data set [12] the test system is Salmonella typhimurium. Briefly: Genotoxicity in Salmonella typhimurium TA98 assessed as increase in number of revertants at 2.5 mg/ml in presence of aroclor-1254-induced Sprague-Dawley rat liver S9 fraction by Ames-MPF assay relative to control. The following applies: salmonella enterica subsp. enterica serovar typhimurium. In kind it is toxicity, organism-based. In a few lines: as §1

Data set [13] concerns Salmonella typhimurium. Put plainly: Genotoxicity in Salmonella typhimurium TA98 assessed as increase in number of revertants at 5 mg/ml in presence of aroclor-1254-induced Sprague-Dawley rat liver S9 fraction by Ames-MPF assay relative to control. In kind it is toxicity, organism-based. The following applies: salmonella enterica subsp. enterica serovar typhimurium. An outline of the steps:
as §1

For data set [14], the system named is Salmonella typhimurium. Briefly: Genotoxicity in Salmonella typhimurium TA98 assessed as increase in number of revertants at 0.156 mg/ml in absence of aroclor-1254-induced Sprague-Dawley rat liver S9 fraction by Ames-MPF assay relative to control. In kind it is toxicity, organism-based. The following applies: salmonella enterica subsp. enterica serovar typhimurium. An outline of the steps: as §1

Data set [15] deals with Salmonella typhimurium. Briefly: Genotoxicity in Salmonella typhimurium TA98 assessed as increase in number of revertants at 0.3125 mg/ml in absence of aroclor-1254-induced Sprague-Dawley rat liver S9 fraction by Ames-MPF assay relative to control. The following applies: salmonella enterica subsp. enterica serovar typhimurium. In kind it is toxicity, organism-based. In a few lines:
as §1

The test system of data set [16] is Salmonella typhimurium. Briefly: Genotoxicity in Salmonella typhimurium TA98 assessed as increase in number of revertants at 0.625 mg/ml in absence of aroclor-1254-induced Sprague-Dawley rat liver S9 fraction by Ames-MPF assay relative to control. It counts as toxicity, organism-based. The following applies: salmonella enterica subsp. enterica serovar typhimurium. In a few lines:
as §1

Data set [17] deals with Salmonella typhimurium. Put plainly: Genotoxicity in Salmonella typhimurium TA98 assessed as increase in number of revertants at 1.25 mg/ml in absence of aroclor-1254-induced Sprague-Dawley rat liver S9 fraction by Ames-MPF assay relative to control. In kind it is toxicity, organism-based. The following applies: salmonella enterica subsp. enterica serovar typhimurium. In a few lines: as §1

The subject of data set [18] is Salmonella typhimurium. Put plainly: Genotoxicity in Salmonella typhimurium TA98 assessed as increase in number of revertants at 2.5 mg/ml in absence of aroclor-1254-induced Sprague-Dawley rat liver S9 fraction by Ames-MPF assay relative to control. In kind it is toxicity, organism-based. The following applies: salmonella enterica subsp. enterica serovar typhimurium. In a few lines: as §1

For data set [19], the system named is Salmonella typhimurium. Put plainly: Genotoxicity in Salmonella typhimurium TA98 assessed as increase in number of revertants at 5 mg/ml in absence of aroclor-1254-induced Sprague-Dawley rat liver S9 fraction by Ames-MPF assay relative to control. In kind it is toxicity, organism-based. The following applies: salmonella enterica subsp. enterica serovar typhimurium. An outline of the steps:
as §1

The test system of data set [20] is Salmonella typhimurium. Briefly: Genotoxicity in Salmonella typhimurium TA100 assessed as increase in number of revertants at 0.156 mg/ml in presence of aroclor-1254-induced Sprague-Dawley rat liver S9 fraction by Ames-MPF assay relative to control. The following applies: salmonella enterica subsp. enterica serovar typhimurium. It counts as toxicity, organism-based. An outline of the steps: as §1

In data set [21] the test system is Salmonella typhimurium. Briefly: Genotoxicity in Salmonella typhimurium TA100 assessed as increase in number of revertants at 0.3125 mg/ml in presence of aroclor-1254-induced Sprague-Dawley rat liver S9 fraction by Ames-MPF assay relative to control. In kind it is toxicity, organism-based. The following applies: salmonella enterica subsp. enterica serovar typhimurium. In a few lines: as §1

Data set [22] has as its system Salmonella typhimurium. Put plainly: Genotoxicity in Salmonella typhimurium TA100 assessed as increase in number of revertants at 0.625 mg/ml in presence of aroclor-1254-induced Sprague-Dawley rat liver S9 fraction by Ames-MPF assay relative to control. The following applies: salmonella enterica subsp. enterica serovar typhimurium. It counts as toxicity, organism-based. In a few lines:
as §1

In data set [23] the test system is Salmonella typhimurium. Briefly: Genotoxicity in Salmonella typhimurium TA100 assessed as increase in number of revertants at 1.25 mg/ml in presence of aroclor-1254-induced Sprague-Dawley rat liver S9 fraction by Ames-MPF assay relative to control. In kind it is toxicity, organism-based. The following applies: salmonella enterica subsp. enterica serovar typhimurium. An outline of the steps: as §1

Data set [24] has as its system Salmonella typhimurium. Briefly: Genotoxicity in Salmonella typhimurium TA100 assessed as increase in number of revertants at 2.5 mg/ml in presence of aroclor-1254-induced Sprague-Dawley rat liver S9 fraction by Ames-MPF assay relative to control. The following applies: salmonella enterica subsp. enterica serovar typhimurium. It counts as toxicity, organism-based. An outline of the steps:
as §1

Data set [25] deals with Salmonella typhimurium. Put plainly: Genotoxicity in Salmonella typhimurium TA100 assessed as increase in number of revertants at 5 mg/ml in presence of aroclor-1254-induced Sprague-Dawley rat liver S9 fraction by Ames-MPF assay relative to control. It counts as toxicity, organism-based. The following applies: salmonella enterica subsp. enterica serovar typhimurium. In a few lines: as §1

Data set [26] deals with Salmonella typhimurium. Briefly: Genotoxicity in Salmonella typhimurium TA100 assessed as increase in number of revertants at 0.156 mg/ml in absence of aroclor-1254-induced Sprague-Dawley rat liver S9 fraction by Ames-MPF assay relative to control. It counts as toxicity, organism-based. The following applies: salmonella enterica subsp. enterica serovar typhimurium. An outline of the steps: as §1

In data set [27] the test system is Salmonella typhimurium. Put plainly: Genotoxicity in Salmonella typhimurium TA100 assessed as increase in number of revertants at 0.3125 mg/ml in absence of aroclor-1254-induced Sprague-Dawley rat liver S9 fraction by Ames-MPF assay relative to control. It counts as toxicity, organism-based. The following applies: salmonella enterica subsp. enterica serovar typhimurium. In a few lines: as §1

Data set [28] has as its system Salmonella typhimurium. Briefly: Genotoxicity in Salmonella typhimurium TA100 assessed as increase in number of revertants at 0.625 mg/ml in absence of aroclor-1254-induced Sprague-Dawley rat liver S9 fraction by Ames-MPF assay relative to control. It counts as toxicity, organism-based. The following applies: salmonella enterica subsp. enterica serovar typhimurium. In a few lines:
as §1

Data set [29] deals with Salmonella typhimurium. Briefly: Genotoxicity in Salmonella typhimurium TA100 assessed as increase in number of revertants at 1.25 mg/ml in absence of aroclor-1254-induced Sprague-Dawley rat liver S9 fraction by Ames-MPF assay relative to control. It counts as toxicity, organism-based. The following applies: salmonella enterica subsp. enterica serovar typhimurium. In a few lines:
as §1

In data set [30] the test system is Salmonella typhimurium. Put plainly: Genotoxicity in Salmonella typhimurium TA100 assessed as increase in number of revertants at 2.5 mg/ml in absence of aroclor-1254-induced Sprague-Dawley rat liver S9 fraction by Ames-MPF assay relative to control. It counts as toxicity, organism-based. The following applies: salmonella enterica subsp. enterica serovar typhimurium. An outline of the steps: as §1

Data set [31] has as its system Salmonella typhimurium. Briefly: Genotoxicity in Salmonella typhimurium TA100 assessed as increase in number of revertants at 5 mg/ml in absence of aroclor-1254-induced Sprague-Dawley rat liver S9 fraction by Ames-MPF assay relative to control. It counts as toxicity, organism-based. The following applies: salmonella enterica subsp. enterica serovar typhimurium. An outline of the steps: as §1

pIC50, pKi: −log10 of the molar value. Bounds are passed on as bounds.

As to `COc1ccc2nc(NC(=O)CN3CCN(CCCN(C)C)CC3)sc2c1`, the inhibition in data set [1] and in data set [2] was more than 50% throughout. In addition, the pIC50 (usually the IC50 on a negative log10 scale, so that one unit is a factor of ten) against Acetylcholinesterase [3] was 6.93.
In the case of `COc1cc2nc(NC(=O)CN3CCN(CCCN(C)C)CC3)sc2cc1OC`, the inhibition (as a rule, the drop in the measured response relative to a control, in per cent) was more than 50% in [1], more than 50% in data set [2], more than 95% in [4] and 90% in [5]. In addition, at Acetylcholinesterase [3], the pIC50 is 7.24. Besides, on Acetylcholinesterase [6], the negative logarithm of the Ki (pKi) – broadly, the Ki on a negative log10 scale, so that one unit is a factor of ten – is 6.60. In addition, it took 100 µM to reach half-maximal inhibition in data set [7] (IC50 at 24 h). Moreover, the “fold change (FC)” value is reported as 0.28 in the data set on Salmonella typhimurium [8]; 1.4 in the data set with Salmonella typhimurium [9]; 0.56 in the data set with Salmonella typhimurium [10]; 0.84 in the data set with Salmonella typhimurium [11]; 1.02 in the data set with Salmonella typhimurium [12]; 1.49 with Salmonella typhimurium [13]. In addition, the “fold change (FC)” value in the data set on Salmonella typhimurium [14] was 0.94; in the data set with Salmonella typhimurium [15] it was 0.47; with Salmonella typhimurium [16], 1.04; in the data set on Salmonella typhimurium [17] it was 0.52; in the data set on Salmonella typhimurium [18], 1.15; with Salmonella typhimurium [19], 0.89. Also, the “fold change (FC)” value in the data set with Salmonella typhimurium [20] is on record as 0.98; in the data set with Salmonella typhimurium [21] it was 0.6; in the data set on Salmonella typhimurium [22], 0.53; in the data set with Salmonella typhimurium [23], 1.36; with Salmonella typhimurium [24], 1.36; in the data set with Salmonella typhimurium [25], 1.43. Moreover, the “fold change (FC)” value in the data set with Salmonella typhimurium [26] was 0.79; in the data set on Salmonella typhimurium [27] it was 0.9; in the data set with Salmonella typhimurium [28] it was 0.69; in the data set on Salmonella typhimurium [29], 1.32; in the data set with Salmonella typhimurium [30], 0.32; in the data set with Salmonella typhimurium [31] it was 0.05.
On to `COc1ccc2nc(NC(=O)CN3CCN(CCN(C)C)CC3)sc2c1`, for which the inhibition in data set [1] and in data set [2] was more than 50% in each case. The negative logarithm of the IC50 (pIC50) against Acetylcholinesterase [3] was 7.02.
Consider `COc1ccc2nc(NC(=O)CN3CCN(Cc4ccc(C)cc4)CC3)sc2c1`, for which, in [1], the inhibition is more than 50%. In addition, the pIC50 at Acetylcholinesterase [3] was 6.49.
